5 compounds from ChEMBL document CHEMBL4376835, “Discovery of Nonpungent Transient Receptor Potential Vanilloid 1 (TRPV1) Agonist as Strong Topical Analgesic” (J Med Chem, 2020) can be followed below.

Data set [1] can be described thus: Toxicity in ICR mouse assessed as ear edema administered topically and measured after 30 mins. The conditions noted are these: in vivo, topical_or_ocular, 0.5 h. The method in brief:
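Ear swelling test: a solution of the agent was applied to mouse ears, and ear punch biopsies were collected 30 min later and weighed.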

Data set [2] is described as follows: Drug uptake in porcine skin assessed as dermal accumulation applied topically as carbopol-gel with 1% formulation measured for 8 hrs by Franz diffusion cell based in vitro transdermal delivery test. The conditions noted are these: pig. It is filed as ADME, tissue-based, Sus scrofa, Zone of skin.
Data set [3] in a line: Toxicity in po dosed ICR mouse administered as single dose. Conditions: in vivo. The data set is classed as organism-based.
Data set [4] can be described thus: Systemic drug absorption in porcine skin assessed as drug accumulation in acceptor Franz cell applied topically as carbopol-gel with 1% formulation measured for 8 hrs by Franz diffusion cell based in vitro transdermal delivery test. It is filed as ADME, tissue-based, Sus scrofa, Zone of skin. Conditions: pig.
The nature of data set [5]: Toxicity in ICR mouse assessed as skin irritation by measuring ear scratching administered topically and measured for 30 mins. The conditions noted are these: in vivo, topical_or_ocular, 0.5 h. The method in brief:
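Ear scratching test: a solution of the agent was applied to mouse ears, and scratching movements were counted over the following 30 min.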

The subject of data set [6] is Mus musculus. Briefly: Induction of hypothermia in ICR mouse assessed as decrease in body temperature at 3 mg/kg, ip measured after 30 mins. It is filed as functional, organism-based.
Data set [7] in a line: Toxicity in ip dosed ICR mouse administered as single dose. It is filed as organism-based. The conditions noted are these: in vivo.
The target in data set [8] is Transient receptor potential cation channel subfamily A member 1 (Mus musculus) (UniProt Q8BLA8). Briefly: Agonist activity at mouse TRPA1 expressed in HEK293 cells assessed as increase in calcium influx at 1 uM incubated for 1 min by Fluo-4-AM dye based FLIPR assay. The data set is classed as cell-based. The method in brief: (§1)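 Intracellular calcium influx read by FLIPR in cells individually transfected with TRPV1, hTRPA1, mTRPA1, mTRPV3 or mTRPM8. Each transfected line was also challenged with its own reference TRP-family agonist as a responsiveness check.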

Data set [9] addresses Transient receptor potential cation channel subfamily A member 1 (Homo sapiens) (UniProt O75762). Put plainly: Agonist activity at human TRPA1 expressed in HEK293 cells assessed as increase in calcium influx at 100 uM incubated for 1 min by Fluo-4-AM dye based FLIPR assay. It is filed as cell-based. The gist of the method: as §1
Data set [10] addresses Transient receptor potential cation channel subfamily M member 8 (Mus musculus) (UniProt Q8R4D5). Briefly: Agonist activity at mouse TRPM8 expressed in HEK293 cells assessed as increase in calcium influx at 1 uM incubated for 1 min by Fluo-4-AM dye based FLIPR assay. The data set is classed as cell-based.
The target in data set [11] is T1, Transient receptor potential cation channel subfamily V member 3 (Mus musculus) (UniProt Q8K424).
T1 sequence (whole entry): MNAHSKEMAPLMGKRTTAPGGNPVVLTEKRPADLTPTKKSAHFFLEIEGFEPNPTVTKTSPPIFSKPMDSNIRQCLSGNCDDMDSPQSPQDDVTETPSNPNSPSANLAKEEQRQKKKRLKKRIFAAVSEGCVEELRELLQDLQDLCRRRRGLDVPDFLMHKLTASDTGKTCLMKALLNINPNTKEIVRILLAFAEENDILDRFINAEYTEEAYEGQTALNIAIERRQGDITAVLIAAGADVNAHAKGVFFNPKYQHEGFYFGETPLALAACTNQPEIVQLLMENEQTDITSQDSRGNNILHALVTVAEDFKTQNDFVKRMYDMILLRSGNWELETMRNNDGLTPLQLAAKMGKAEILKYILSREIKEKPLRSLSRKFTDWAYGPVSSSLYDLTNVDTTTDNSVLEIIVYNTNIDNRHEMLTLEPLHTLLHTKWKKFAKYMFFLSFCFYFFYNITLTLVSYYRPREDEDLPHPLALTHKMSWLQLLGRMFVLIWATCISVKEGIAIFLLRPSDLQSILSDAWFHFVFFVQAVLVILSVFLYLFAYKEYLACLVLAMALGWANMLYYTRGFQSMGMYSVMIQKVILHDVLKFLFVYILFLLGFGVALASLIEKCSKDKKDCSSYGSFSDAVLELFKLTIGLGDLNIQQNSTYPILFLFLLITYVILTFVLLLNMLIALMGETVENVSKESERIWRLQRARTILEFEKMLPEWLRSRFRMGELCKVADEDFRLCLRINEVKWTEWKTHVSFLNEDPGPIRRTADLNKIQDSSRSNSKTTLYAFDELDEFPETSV
Briefly: Agonist activity at mouse TRPV3 expressed in HEK293 cells assessed as increase in calcium influx at 10 uM incubated for 1 min by Fluo-4-AM dye based FLIPR assay. The data set is classed as cell-based.

Another data set has as its system Rattus norvegicus. Briefly: Analgesic activity in ip dosed L5/L6 spinal nerve ligation-induced neuropathic pain Sprague-Dawley rat model assessed as increase in paw withdrawal threshold in response to von frey filament compound administered at day 14 after ligation and measured up to 1.5 hrs after drug dosing by up and down method. It is filed as functional. The gist of the method: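 Rat spinal nerve ligation model of neuropathic pain. Compound was given i.p. at 1, 2, 5 or 10 mg/kg; a gabapentin 65 mg/kg i.p. arm and a saline i.p. arm were run alongside. Von Frey withdrawal thresholds were taken pre-surgery and on days 1, 7 and 14, then at 0.5, 1 and 1.5 h post-dose. Mean±SEM, n=7-8.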

The test system of data set [12] is Mus musculus. Briefly: Analgesic activity in ip dosed formalin-induced nociception ICR mouse model assessed as reduction in pain behaviour by measuring less licking of formalin injected hind paw pretreated with compound 30 mins prior to formalin induction by formalin test. It is filed as functional. The method in brief: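 Mice were dosed i.p. with 0.1–10 mg/kg, with vehicle and gabapentin (50, 100 mg/kg i.p.) arms. 2% formalin was injected into the dorsal hindpaw, and paw-licking time was recorded for the first phase (5 min) and the second phase (20–30 min). ED50 was taken from the dose–response. Mean±SEM, n=8.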

Activity calls are given as the source filed them.

Transient receptor potential cation channel subfamily M member 8 (Mus musculus), sequence (Q8R4D5 whole entry): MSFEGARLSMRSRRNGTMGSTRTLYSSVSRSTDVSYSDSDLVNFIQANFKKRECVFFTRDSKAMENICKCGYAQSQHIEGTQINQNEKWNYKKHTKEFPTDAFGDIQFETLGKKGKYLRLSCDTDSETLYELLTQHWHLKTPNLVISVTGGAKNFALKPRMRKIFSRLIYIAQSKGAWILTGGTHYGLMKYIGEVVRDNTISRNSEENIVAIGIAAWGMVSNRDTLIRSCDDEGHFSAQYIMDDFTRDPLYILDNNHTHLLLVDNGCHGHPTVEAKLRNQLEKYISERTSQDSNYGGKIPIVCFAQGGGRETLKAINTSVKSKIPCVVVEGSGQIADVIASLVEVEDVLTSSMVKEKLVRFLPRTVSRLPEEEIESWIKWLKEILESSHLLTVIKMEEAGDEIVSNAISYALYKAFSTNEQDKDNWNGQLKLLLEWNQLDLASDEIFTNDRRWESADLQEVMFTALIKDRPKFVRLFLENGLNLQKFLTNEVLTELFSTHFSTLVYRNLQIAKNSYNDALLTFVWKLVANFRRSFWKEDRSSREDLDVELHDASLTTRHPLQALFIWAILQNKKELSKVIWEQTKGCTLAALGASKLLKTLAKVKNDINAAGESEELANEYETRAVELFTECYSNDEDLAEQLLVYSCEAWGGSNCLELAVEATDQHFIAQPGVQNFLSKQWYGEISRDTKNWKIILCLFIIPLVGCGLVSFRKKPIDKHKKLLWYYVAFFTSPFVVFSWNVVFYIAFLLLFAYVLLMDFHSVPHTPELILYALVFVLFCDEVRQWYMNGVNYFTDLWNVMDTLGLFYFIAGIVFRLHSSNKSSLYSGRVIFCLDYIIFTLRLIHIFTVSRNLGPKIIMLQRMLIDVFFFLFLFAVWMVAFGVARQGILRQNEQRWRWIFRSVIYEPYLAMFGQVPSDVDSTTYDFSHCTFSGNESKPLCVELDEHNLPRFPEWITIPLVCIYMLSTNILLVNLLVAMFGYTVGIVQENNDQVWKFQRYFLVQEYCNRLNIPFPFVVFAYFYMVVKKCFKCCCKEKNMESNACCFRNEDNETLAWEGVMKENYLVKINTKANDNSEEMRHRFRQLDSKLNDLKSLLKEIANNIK
Transient receptor potential cation channel subfamily A member 1 (Mus musculus), sequence (Q8BLA8 whole entry): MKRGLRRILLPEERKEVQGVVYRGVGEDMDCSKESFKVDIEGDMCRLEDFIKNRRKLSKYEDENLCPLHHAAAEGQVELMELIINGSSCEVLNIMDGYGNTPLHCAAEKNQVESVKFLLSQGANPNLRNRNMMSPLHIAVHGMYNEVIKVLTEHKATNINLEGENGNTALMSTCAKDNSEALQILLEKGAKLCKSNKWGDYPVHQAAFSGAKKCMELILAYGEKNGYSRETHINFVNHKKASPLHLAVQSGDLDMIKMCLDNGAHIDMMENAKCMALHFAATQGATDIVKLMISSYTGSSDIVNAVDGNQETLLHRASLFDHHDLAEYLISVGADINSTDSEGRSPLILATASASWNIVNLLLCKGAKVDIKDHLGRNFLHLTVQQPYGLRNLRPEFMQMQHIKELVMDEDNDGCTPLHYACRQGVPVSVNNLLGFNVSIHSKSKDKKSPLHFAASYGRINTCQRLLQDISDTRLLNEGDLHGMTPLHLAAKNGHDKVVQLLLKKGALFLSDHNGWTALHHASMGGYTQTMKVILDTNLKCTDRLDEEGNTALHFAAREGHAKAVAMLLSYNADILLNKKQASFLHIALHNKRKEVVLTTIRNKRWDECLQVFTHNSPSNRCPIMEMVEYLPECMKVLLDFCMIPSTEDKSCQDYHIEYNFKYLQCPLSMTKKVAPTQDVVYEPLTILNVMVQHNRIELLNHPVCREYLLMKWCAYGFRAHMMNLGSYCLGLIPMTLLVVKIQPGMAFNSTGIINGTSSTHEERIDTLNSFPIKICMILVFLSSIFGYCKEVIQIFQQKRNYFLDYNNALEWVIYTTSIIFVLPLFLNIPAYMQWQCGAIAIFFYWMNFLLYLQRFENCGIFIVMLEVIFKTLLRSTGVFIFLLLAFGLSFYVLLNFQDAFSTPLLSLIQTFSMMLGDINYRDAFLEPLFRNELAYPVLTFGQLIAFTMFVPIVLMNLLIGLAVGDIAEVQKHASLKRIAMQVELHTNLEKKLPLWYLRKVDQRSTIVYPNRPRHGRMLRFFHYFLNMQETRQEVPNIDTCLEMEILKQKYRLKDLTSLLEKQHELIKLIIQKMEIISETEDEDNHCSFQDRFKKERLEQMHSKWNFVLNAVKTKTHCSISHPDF
Transient receptor potential cation channel subfamily A member 1 (Homo sapiens), sequence (O75762 whole entry): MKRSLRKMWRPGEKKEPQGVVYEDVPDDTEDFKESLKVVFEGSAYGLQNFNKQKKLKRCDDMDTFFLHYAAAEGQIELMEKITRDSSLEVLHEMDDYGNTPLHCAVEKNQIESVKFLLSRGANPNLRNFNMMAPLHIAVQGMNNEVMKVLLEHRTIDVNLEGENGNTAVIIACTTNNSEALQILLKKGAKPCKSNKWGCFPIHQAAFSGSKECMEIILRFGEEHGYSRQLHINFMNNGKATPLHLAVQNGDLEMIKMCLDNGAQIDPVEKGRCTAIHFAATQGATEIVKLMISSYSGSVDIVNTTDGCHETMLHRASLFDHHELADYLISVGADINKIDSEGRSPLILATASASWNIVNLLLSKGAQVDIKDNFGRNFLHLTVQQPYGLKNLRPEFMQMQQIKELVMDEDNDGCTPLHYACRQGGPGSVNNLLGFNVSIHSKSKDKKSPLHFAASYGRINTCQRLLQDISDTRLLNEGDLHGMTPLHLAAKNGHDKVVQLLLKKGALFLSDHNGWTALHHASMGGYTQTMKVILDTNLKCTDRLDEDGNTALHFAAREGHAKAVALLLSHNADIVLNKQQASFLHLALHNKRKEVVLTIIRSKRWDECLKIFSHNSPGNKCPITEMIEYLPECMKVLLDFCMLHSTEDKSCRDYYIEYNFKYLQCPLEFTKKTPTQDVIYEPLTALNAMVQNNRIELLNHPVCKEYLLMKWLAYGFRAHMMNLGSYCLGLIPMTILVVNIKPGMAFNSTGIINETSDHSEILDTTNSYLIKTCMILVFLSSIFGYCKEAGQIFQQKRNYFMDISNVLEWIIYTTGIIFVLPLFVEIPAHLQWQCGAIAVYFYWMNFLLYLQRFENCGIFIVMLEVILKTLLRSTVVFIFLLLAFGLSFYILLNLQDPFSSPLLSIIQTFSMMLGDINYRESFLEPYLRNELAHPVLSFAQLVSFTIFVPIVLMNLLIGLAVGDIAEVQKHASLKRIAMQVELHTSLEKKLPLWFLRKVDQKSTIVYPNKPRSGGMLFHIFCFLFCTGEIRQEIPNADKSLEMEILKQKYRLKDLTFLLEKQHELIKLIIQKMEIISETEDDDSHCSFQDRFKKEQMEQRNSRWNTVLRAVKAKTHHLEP

With `COc1cc(CNC(=O)CCCC/C=C/C(C)C)ccc1O` [CAPSAICIN], the Activity result in data set [1] and in data set [5] was “Toxic” each time. In [2], the Drug uptake entry was “Active”. Further, the 50% lethal dose (LD50) in [3] was 119 mg/kg; in data set [7], 7.5 mg/kg. Besides, in [4], the Drug absorption result was “Active”. In the data set on Mus musculus [6], the outcome was Active.
Turning to `O=C/C=C/c1ccccc1`, the outcome in data set [8] and in data set [9] was Active.
For `CC1CCC(C(C)C)C(O)C1` (stereo not drawn), the result in data set [10] was Active.
On to `CC12CCC(CC1=O)C2(C)C` (stereo not drawn), for which the outcome in data set [11] was Active.
Turning to `NCC1(CC(=O)O)CCCCC1` [GABAPENTIN], the median effective dose (ED50) with Rattus norvegicus was at least 30 mg/kg; in the data set on Mus musculus [12], at least 40 mg/kg.

One may read the LD50 as the dose expected to kill half of the subjects tested. Lower therefore signals a more toxic substance. As a reminder, the ED50 is the dose at which the effect has come halfway, by size or by number of responders.
